This is a sample that favours compounds with a hit; in the whole collection about 2.3% have one here.
TDP2 absorb: human TDP2 enzyme inhibitors, primary screen, biochemical, epi absorbance, recombinant enzyme. T5PNP hydrolysis, p-nitrophenol absorbance 415 nm. AID 720702, 2013. inhibition, % at 12.8 µM. 0.34% of 370,000 active. Tyrosyl-DNA phosphodiesterase 2 (Homo sapiens), O95551;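 active means inhibition above the mean of all tested compounds plus 3 SD, set per campaign, cut at about 25% in these data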;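 further: 0% = DMSO with enzyme and 100% = buffer with substrate but no TDP2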
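System – recombinant human TDP2 · Quantity – TDP2 enzyme at 120 nM final · Doses – single concentration, 12.8 µM nominal, with 1% DMSO · Incubation – 2 h at 37 °C · Measured by – epi absorbance of p-nitrophenol freed from T5PNP by hydrolysis · Read-out – % inhibition relative to enzyme-containing and enzyme-free wells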
PAFAH2 inh: PAFAH2 enzyme inhibitors, primary screen, biochemical, fluorescence polarization, human; inhibition, % at 3.39 µM; Platelet-activating factor acetylhydrolase 2, cytoplasmic (Homo sapiens), Q99487; recombinant PAFAH2, FP-rhodamine activity probe; 0.99% of 340,000 active;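 active means inhibition above the mean over all tested compounds plus 3 SD, cut at about 30% in these data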;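 further: inhibitors block probe labeling of enzyme so polarization drops; 0% = enzyme with DMSO and 100% = wells lacking PAFAH2 protein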
PAFAH1B2 inh: PAFAH1B2 enzyme inhibitors, primary screen, biochemical, fluorescence polarization, human; Platelet-activating factor acetylhydrolase IB subunit alpha2 (Homo sapiens), P68402; recombinant PAFAH1B2, FP-rhodamine activity probe; inhibition, % at 3.39 µM; 1.2% of 340,000 active; AID 492953, 2010;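 active means inhibition above the mean of all tested compounds plus 3 SD, cut at about 24% in these data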;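 further: 0% = enzyme with DMSO and 100% = wells lacking PAFAH1B2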
Target sequence (P68402 whole entry, looked up): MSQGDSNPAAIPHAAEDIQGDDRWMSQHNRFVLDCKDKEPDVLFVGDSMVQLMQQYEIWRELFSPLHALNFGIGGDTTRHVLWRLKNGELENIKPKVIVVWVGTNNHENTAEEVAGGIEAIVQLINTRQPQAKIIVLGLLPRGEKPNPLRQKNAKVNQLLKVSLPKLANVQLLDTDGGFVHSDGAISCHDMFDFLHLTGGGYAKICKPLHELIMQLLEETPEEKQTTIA
Apaf-1 inh: inhibitors of human Apaf-1 apoptosome, primary screen, biochemical, DEVD-Rh110 fluorescence, uHTS; Apoptotic protease-activating factor 1 (Homo sapiens), O14727; reconstituted apoptosome caspase-3 activity; inhibition, % at 20 µM; 0.71% of 330,000 active; active means inhibition of at least 40% at 20 µM;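 further: plate controls were DMSO wells for no effect and DEVD-CHO caspase inhibitor wells for full effect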
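Material: reconstituted apoptosome with Apaf-1, cytochrome c, caspase-9, procaspase-3, dATP. Technique: Rh110 fluorescence intensity. Buffer or medium: pH 7.5 Hepes buffer with CHAPS, BSA, DTT. Times: 30 min plus 50 min, RT.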
PAFAH1B3 inh: PAFAH1B3 enzyme inhibitors, primary screen, biochemical, fluorescence polarization, human; AID 492972, 2010; inhibition, % at 3.39 µM; recombinant PAFAH1B3, FP-rhodamine probe; 0.28% of 340,000 active; Platelet-activating factor acetylhydrolase IB subunit alpha1 (Homo sapiens), Q15102;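 active means inhibition above the screen-wide average of all tested compounds plus 3 SD, cut at about 25% in these data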;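 further: 0% = enzyme with DMSO only and 100% = wells lacking PAFAH1B3 protein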
Target sequence (Q15102 whole entry, looked up): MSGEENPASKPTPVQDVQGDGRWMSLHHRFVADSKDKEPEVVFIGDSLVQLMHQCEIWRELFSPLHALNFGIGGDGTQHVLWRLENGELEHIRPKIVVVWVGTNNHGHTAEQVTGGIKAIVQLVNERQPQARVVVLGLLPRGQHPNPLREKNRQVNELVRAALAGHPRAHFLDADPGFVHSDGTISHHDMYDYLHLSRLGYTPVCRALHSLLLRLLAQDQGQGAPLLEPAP
An asterisk follows results filed as active.

Results for NC1=C(Br)C(=O)c2ccccc2C1=O ?
TDP2 absorb: 15.4; PAFAH2 inh: 5.9; PAFAH1B2 inh: 5.0; Apaf-1 inh: 70.9*; PAFAH1B3 inh: 14.5

What do the screens show for `O=C1NCN(c2ccccc2)C12CCN(CCCC(c1ccc(F)cc1)c1ccc(F)cc1)CC2`?
TDP2 absorb: 2.8; PAFAH2 inh: 5.2; PAFAH1B2 inh: 1.8; Apaf-1 inh: 54.7*; PAFAH1B3 inh: 8.5

How did CCn1nc([N+](=O)[O-])c(C(C#N)c2nc3ccccc3n2C)c(Cl)c1=O (stereo not drawn) do in these assays?
TDP2 absorb: 4.1; PAFAH2 inh: 11.4; PAFAH1B2 inh: 8.7; Apaf-1 inh: 15.7; PAFAH1B3 inh: 12.0

What do the screens show for `C[C@H](CCC(=O)N(c1ccccc1)c1ccccc1)CC1CCCCC1`?
TDP2 absorb: -0.6

How did C=CCN1[C@@H](C)[C@H](c2ccccc2)Oc2cccc(N3CCCC3)c2S1(=O)=O do in these assays?
TDP2 absorb: -1.4

Results for Cc1oc2ccc(OCc3ccc(F)cc3)cc2c1C(=O)O ?
TDP2 absorb: -5.1; PAFAH2 inh: -1.6; PAFAH1B2 inh: 24.5*; Apaf-1 inh: 5.2; PAFAH1B3 inh: -4.4

Results for CCc1ccc(S(=O)(=O)Nc2cc3c(cc2N2CCOCC2)n(C)c(=O)c(=O)n3C)cc1 ?
TDP2 absorb: -5.3; PAFAH2 inh: 15.6; PAFAH1B2 inh: 26.1*; Apaf-1 inh: 8.6; PAFAH1B3 inh: 9.4

Results for O=C(COC(=O)c1ccc(O)cc1)Nc1cc(C(F)(F)F)ccc1N1CCOCC1 ?
TDP2 absorb: 9.7; PAFAH2 inh: 78.8*; PAFAH1B2 inh: 4.2; Apaf-1 inh: 5.8; PAFAH1B3 inh: -1.2

How did O=C(O)CCc1ccc(S(=O)(=O)Nc2cc(C(F)(F)F)ccc2N2CCCC2)cc1 do in these assays?
TDP2 absorb: 5.0; PAFAH2 inh: 7.7; PAFAH1B2 inh: 30.1*; Apaf-1 inh: -4.2; PAFAH1B3 inh: 0.9

What do the screens show for `NC1=NC[C@H](Cc2ccc(O)cc2)N1CCc1cc(C(F)(F)F)cc(C(F)(F)F)c1`?
TDP2 absorb: -5.2; PAFAH2 inh: 0.3; PAFAH1B2 inh: 4.6; Apaf-1 inh: 28.0; PAFAH1B3 inh: 4.4

How did Cc1ccc(S(=O)(=O)N2[C@@H](c3cccc(C)c3)C(C(=O)O)=C[C@H]2C(C)(C)C)cc1 do in these assays?
TDP2 absorb: -9.6; PAFAH2 inh: 5.5; PAFAH1B2 inh: 30.9*; Apaf-1 inh: -2.2; PAFAH1B3 inh: -0.4

Results for CCCC(=O)N(c1ccc2oc(=O)sc2c1)S(=O)(=O)c1cccs1 ?
TDP2 absorb: 2.0; PAFAH2 inh: 34.6*; PAFAH1B2 inh: 5.7; Apaf-1 inh: -15.9; PAFAH1B3 inh: 14.1

What do the screens show for `N#Cc1c(N)n(-c2ccc(O)cc2)c2nc3ccccc3nc12`?
TDP2 absorb: -2.2; PAFAH2 inh: -0.3; PAFAH1B2 inh: -0.4; Apaf-1 inh: 7.4; PAFAH1B3 inh: 1.6

How did CC(C)NC(=O)C1CCN(c2cncnc2)CC1 do in these assays?
TDP2 absorb: -7.8

Results for O=C(O)CC(NC(=O)c1cccc(F)c1)c1ccc(OC2CCCC2)cc1 (stereo not drawn) ?
TDP2 absorb: -3.4; PAFAH2 inh: -6.1; PAFAH1B2 inh: -2.5; Apaf-1 inh: 2.5; PAFAH1B3 inh: 9.7

Results for COC(=O)[C@]12C[C@H](CC(=O)N3CCSCC3)C(=O)N(Cc3ccc(Cl)cc3Cl)C1=C[C@H](C(C)(C)C)O[C@@H]2C ?
TDP2 absorb: -2.3

Results for C=C[C@]1(C)C=C2CC[C@H]3[C@@](C)(CCC[C@@]3(C)C(=O)O)[C@@H]2CC1 ?
PAFAH2 inh: 9.1; PAFAH1B2 inh: 48.1*; Apaf-1 inh: 17.7; PAFAH1B3 inh: 0.2

Results for O=C(c1cccc(S(=O)(=O)NCc2ccccc2)c1)N1CCN(Cc2ccccc2)CC1 ?
TDP2 absorb: 3.8; PAFAH2 inh: 2.6; PAFAH1B2 inh: 68.5*; Apaf-1 inh: 21.6; PAFAH1B3 inh: 3.6

What do the screens show for `CC(CCC(=O)O)(c1ccc(O)cc1)c1ccc(O)cc1`?
TDP2 absorb: -2.8; PAFAH2 inh: 1.1; PAFAH1B2 inh: 24.8*; Apaf-1 inh: 3.7; PAFAH1B3 inh: 11.5

How did COc1cc(C(=O)O[C@H]2CC(C)=CC[C@@]3(C)CC[C@@](O)(C(C)C)[C@H]23)ccc1O do in these assays?
TDP2 absorb: -24.7; PAFAH2 inh: 1.1; PAFAH1B2 inh: 34.1*; Apaf-1 inh: 31.7; PAFAH1B3 inh: -2.6

Results for COC(=O)[C@]12C[C@H](CC(=O)NCc3cccc(C(F)(F)F)c3)C(=O)N(CCc3ccc(OC)c(OC)c3)C1=C[C@H](COCc1ccccc1)O[C@@H]2C ?
TDP2 absorb: 0.1

Results for Cc1ccc(NC(=O)CSc2nc3ccccc3c(=O)n2CCCN2CCCCC2)cc1C ?
TDP2 absorb: 2.9; PAFAH2 inh: 3.7; PAFAH1B2 inh: 6.8; Apaf-1 inh: 54.9*; PAFAH1B3 inh: 5.1

How did Nc1nc(-c2cccc(F)c2)cs1 do in these assays?
TDP2 absorb: -7.2; PAFAH2 inh: 1.5; PAFAH1B2 inh: 45.3*; Apaf-1 inh: 1.5; PAFAH1B3 inh: 7.0

Results for CCS(=O)(=O)c1ccc(N=Nc2ccc(O)c3ncccc23)c(OC)c1 ?
TDP2 absorb: -1.7; PAFAH2 inh: 2.6; PAFAH1B2 inh: 5.6; Apaf-1 inh: 16.8; PAFAH1B3 inh: 10.9

Results for CSCCC(NS(=O)(=O)c1ccc(Cl)cc1)C(=O)OCC(=O)NC1CC1 (stereo not drawn) ?
TDP2 absorb: 1.2; PAFAH2 inh: 12.7; PAFAH1B2 inh: 9.2; Apaf-1 inh: -1.0; PAFAH1B3 inh: 1.1

Results for COc1cc(/C=C2/C(=O)ON=C2c2ccccc2)ccc1O ?
TDP2 absorb: 4.9; PAFAH2 inh: -4.7; PAFAH1B2 inh: 5.8; Apaf-1 inh: 2.7; PAFAH1B3 inh: 3.5

Results for CSCCC(NS(=O)(=O)c1ccc(Cl)cc1)C(=O)OCc1c(Cl)cccc1Cl (stereo not drawn) ?
TDP2 absorb: -4.0; PAFAH2 inh: -2.9; PAFAH1B2 inh: 26.6*; Apaf-1 inh: 8.3; PAFAH1B3 inh: -3.5

How did O=C(N/N=C/c1cc([N+](=O)[O-])ccc1O)C12CC3CC(CC(C3)C1)C2 do in these assays?
TDP2 absorb: -6.0; PAFAH2 inh: 90.5*; PAFAH1B2 inh: 42.3*; Apaf-1 inh: -9.3; PAFAH1B3 inh: 6.9

What do the screens show for `O=C(NCc1ccc(F)cc1)C(=O)NCC1OCCCN1S(=O)(=O)c1cccs1` (stereo not drawn)?
TDP2 absorb: 13.8; PAFAH2 inh: -13.7; PAFAH1B2 inh: 29.8*; Apaf-1 inh: 9.5; PAFAH1B3 inh: 2.2

How did OC(COC(c1ccccc1)c1ccccc1)CN1CCCCC1 (stereo not drawn) do in these assays?
TDP2 absorb: 1.2; PAFAH2 inh: -4.2; PAFAH1B2 inh: -1.6; Apaf-1 inh: 1.6; PAFAH1B3 inh: -8.0

What do the screens show for `CN(C(=O)c1cccc(COc2ccc(Cl)cc2Cl)c1)c1ccccc1`?
TDP2 absorb: 3.0; PAFAH2 inh: -0.9; PAFAH1B2 inh: 26.6*; PAFAH1B3 inh: -6.6

What do the screens show for `CCC(CO)Oc1cc(NCc2ccc(Cl)cc2)c2ncn(C(C)C)c2c1` (stereo not drawn)?
TDP2 absorb: 5.5; PAFAH2 inh: 6.2; PAFAH1B2 inh: 28.3*; Apaf-1 inh: 36.8; PAFAH1B3 inh: 7.4

How did COc1ccccc1Nc1nc(C)cc(C)c1C(N)=O do in these assays?
TDP2 absorb: 10.2; PAFAH2 inh: -1.7; PAFAH1B2 inh: -0.6; Apaf-1 inh: 5.4; PAFAH1B3 inh: 2.1
